# Screens as filed in PubChem.
# SIAE primary: blocks human sialic acid acetylesterase; hit rate 0.69% among 370,000; inhibition, % at 9.66 µM; SIAE FP-Rh probe binding, fluorescence polarization;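 active = inhibition above a cutoff: mean of compounds within the control limits plus 3 SD of those, cut at about 17% in these data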;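 also: 0% = plate median of compound wells and 100% = probe without SIAE protein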
# rCAG binder: molecules binding r(CAG) RNA repeats | r(CAG) RNA repeat, TO-PRO-1 dye displacement fluorescence | inhibition, % at 3 µM | hit rate 1.3% among 370,000 | AID 651821;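 active = inhibition above the plate cutoff, the mean of all test compounds on that plate plus 3 SD, cut at about 35% in these data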;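 also: 0% = DMSO alone and 100% = 100 µM mitoxantrone as full dye displacement; higher means more dye released from RNA so lower well fluorescence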
# HTRA1 inhibitor: inhibitors of human serine peptidase HTRA1. recombinant HTRA1, FP-rhodamine activity-based probe, fluorescence polarization. Q92743. inhibition, % at 5.96 µM. hit rate 0.5% among 340,000. AID 504803; in the data active = inhibition above about 36%;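 also: 0% = enzyme with DMSO and 100% = wells lacking enzyme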
# ABHD4 inh: inhibitors of mouse ABHD4. Q8VD66. purified mABHD4, FP-Rh probe fluorescence polarization. inhibition, % at 8.92 µM. hit rate 0.54% among 370,000. AID 720543;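 active = inhibition exceeding the mean over every tested compound plus 3 SD, cut at about 30% in these data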;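 also: 0% = plate median of compound wells and 100% = S159A mutant with DMSO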
#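 assay system = mABHD4 protein | compound dosing = single nominal dose of 8.92 µM, 0.89% DMSO final | read-out basis = percent inhibition of probe binding, normalized to plate controls | schedule = Enzyme–compound pre-incubation 45 min, then probe 60 min, both 25 °C | detection = fluorescence polarization, excitation 525 nm, emission 598 nm, BODIPY TMR filters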
# PRMT1 FP inh: blocks human protein arginine methyltransferase 1 | recombinant PRMT1, activity-based probe fluorescence polarization | hit rate 1.3% among 370,000 | inhibition, % at 2.79 µM | Q99873;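 active = inhibition above about 21% made by adding two undisclosed values, limit read from the data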
# Target sequence (Q99873 whole entry, looked up): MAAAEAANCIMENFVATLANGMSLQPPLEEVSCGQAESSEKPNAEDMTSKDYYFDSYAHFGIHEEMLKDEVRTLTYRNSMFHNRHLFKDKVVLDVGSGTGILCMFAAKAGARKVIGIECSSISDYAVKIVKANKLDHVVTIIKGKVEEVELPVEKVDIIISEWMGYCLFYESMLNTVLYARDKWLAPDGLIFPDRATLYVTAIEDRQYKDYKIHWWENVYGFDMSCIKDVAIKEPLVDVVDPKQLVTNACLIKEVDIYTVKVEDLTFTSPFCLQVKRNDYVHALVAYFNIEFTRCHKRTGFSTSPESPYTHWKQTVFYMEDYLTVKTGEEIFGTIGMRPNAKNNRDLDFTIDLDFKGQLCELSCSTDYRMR
# PRMT1 inh conf: confirmation of human PRMT1 inhibitors. shares compounds with PRMT1 FP inh. hit rate 42% among 3,300. recombinant His-PRMT1, activity-based probe fluorescence polarization. inhibition, % at 2.79 µM;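 active = mean inhibition across replicates above the hit cutoff derived for the earlier primary screen, cut at about 22% in these data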
# The depositor's hits bear a star; · = no result shown. A selection: hits, their analogues and other compounds. The true share with any hit is near 3.3%.
SMILES,SIAE primary,rCAG binder,HTRA1 inhibitor,ABHD4 inh,PRMT1 FP inh,PRMT1 inh conf
Cc1ccc(Nc2nc(-c3ccc(S(=O)(=O)N4CCOCC4)cc3)cs2)cc1,6.3,14.9,-1.7,5.6,26.2*,-0.8
COc1cc(/C=C2\C(=O)NN(c3ccc(C)cc3)C2=O)cc([N+](=O)[O-])c1O,3.4,31.0,13.4,25.5,29.7*,8.7
CCCOC(=O)c1ccc(NC(=O)CSC2=Nc3ccccc3C3CC=NN23)cc1 (stereo not drawn),-7.2,4.9,-11.2,-9.3,34.8*,13.8
CCOc1ccccc1NC(=O)CSc1ccc(-c2ccco2)nn1,5.7,10.0,-2.5,10.2,25.1*,48.4*
CS(=O)(=O)N1CCN(c2ccc([N+](=O)[O-])c(SCc3ccco3)c2)CC1,4.4,14.3,·,2.2,33.0*,1.6
O=c1ccc2cc3c4c(c2o1)CCCN4CCC3,3.9,-65.8,12.3,16.2,71.7*,66.5*
C#CCN(CC(=O)OCC)S(=O)(=O)CCNC1CC1,6.5,1.6,·,2.5,-2.6,·
Cc1cc(C)nc(CCNC(=O)c2cc(COc3c(C)cccc3C)on2)n1,0.8,-6.1,-0.8,-6.8,-2.1,·
COc1cc(/C=N/N2C(=O)CSC2=S)ccc1O,-22.9,6.8,-54.8,-50.4,15.7,·
COc1ccc(N2C(=O)CC(Sc3ncn[nH]3)C2=O)c(OC)c1 (stereo not drawn),3.4,3.7,-1.2,-5.1,89.0*,35.9*
Cc1ccc(CNS(=O)(=O)c2cc(F)ccc2CN2C(=O)c3cccnc3C2=O)o1,1.3,0.0,-0.2,-0.3,25.0*,-0.4
Cc1ccc(N2C(=O)C3C4C=CC(CNC(=S)N5CCN(c6ccccn6)CC5)(O4)C3C2=O)cc1 (stereo not drawn),2.7,10.6,3.1,-3.9,56.7*,47.8*
CCN(CC)c1ccc(/C=N/N2CCN(Cc3ccc(C)cc3)CC2)c(O)c1,·,·,2.0,·,·,·
CCOc1ccc(NC(=O)CSc2nnc(-c3n[nH]c4c3CCC4)n2N)cc1,3.2,-0.1,·,0.7,2.1,·
CCOC(=O)CCC(=O)Nc1cc(S(=O)(=O)N2CCOCC2)ccc1N1CCCCC1,5.2,-1.4,14.8,2.2,-2.5,·
O=C(NCc1ccco1)c1cc2nc(-c3cccs3)cc(C(F)(F)F)n2n1,-5.1,6.3,-17.3,-1.2,34.1*,2.2
Cc1ccc(C(=O)NC2CCCCN(C)C2=O)c(C)c1 (stereo not drawn),-0.7,1.4,·,-2.3,-2.2,·
CC(C)(NC(=O)c1ccccc1)c1nc2ccccc2s1,1.1,4.7,-5.0,5.1,58.9*,81.5*
CCC1(CC)C(=O)NC(=O)NC1=S,-3.7,0.8,6.0,0.3,0.4,·
COc1cccc2c(SCC(=O)N/N=C/c3ccc(O)cc3O)cc(C)nc12,-2.5,23.2,-3.0,-2.8,46.4*,-0.4
CN(C)S(=O)(=O)c1ccc(Cl)c(C(=O)Nc2nc3ccccc3[nH]2)c1,-2.5,2.6,-2.4,1.6,0.3,·
COC(=O)[C@]12C[C@H](CC(=O)N3CCCC3)C(=O)N(Cc3ccco3)C1=C[C@H](C(C)C)O[C@@H]2C1CC1,-2.2,-0.9,·,3.9,-1.2,·
C(=N\C(/N=C/c1ccco1)c1ccco1)/c1ccco1,5.1,9.9,11.6,14.1,12.5,·
CNc1ccc(S(=O)(=O)NCC(=O)NCCCc2ccccc2)cc1[N+](=O)[O-],5.1,-2.5,1.7,7.9,27.0*,34.0*
O=C1CN(CC(=O)Nc2cccc(Cl)c2Cl)c2ccccc2N1,-7.6,11.6,-15.8,-1.8,52.3*,76.1*
CN(C[C@H](Cc1ccccc1)N(C[C@H](Cc1ccccc1)N(CC1(c2ccccc2)CC1)N=O)N=O)N=O,-6.4,2.9,-4.1,-1.6,-0.6,·
Cc1ccc(S(=O)(=O)Oc2ccccc2/C=N/NC(N)=S)cc1,0.7,0.5,-3.7,2.7,-3.8,·
Nc1nc2c(s1)CCc1ccccc1-2,10.7,4.3,-1.9,15.6,26.0*,9.4
O=C1C=CC(=O)N1CCNc1ncc(C(F)(F)F)cc1Cl,3.6,0.5,-2.9,8.7,92.0*,89.7*
CCCc1c(Cc2cccc(F)c2)ncn1CCc1ccccc1OC,1.0,0.6,·,7.3,0.8,·
